Compound activity from PubChem BioAssay.
Runt-CBFb FRET = inhibitors of RUNX1 Runt–CBFb binding, primary screen, biochemical, FRET, Cerulean-Runt, Venus-CBFb, uHTS. Runt-related transcription factor 1 (Homo sapiens) + Core-binding factor subunit beta …. Cerulean-Runt/Venus-CBFb FRET ratio 530/480, 1 h. inhibition, % at 20 µM. 0.46% of 220,000 active. AID 1496, 2009;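 active means inhibition over about 50% at 20 µM in the single-dose screen, limit read from the data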
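Doses: 20 µM compound in 1% DMSO | Material: Cerulean-labeled Runt domain protein | Amount: Each fluorescent fusion protein 100 nM | Schedule: Two 1 h room-temperature incubations shielded from light | Measured by: FRET fluorescence | Evaluation: Loss of energy transfer signal | Controls: Unlabeled CBFb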
Hck-Nef inh = inhibitors of Nef-activated human Hck kinase, primary screen, biochemical, Z-Lyte FRET, 384-well, Hck-YEEI; Recombinant Hck-YEEI plus Nef, Z-Lyte FRET kinase assay; inhibition, % at 20 µM; Tyrosine-protein kinase HCK (Homo sapiens), P08631; 0.68% of 220,000 active;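 active means Hck-Nef kinase inhibition above about 50%, limit read from the data; inactive means inhibition below that limit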
RanGTP-Imp inh = inhibitors of RanGTP-importin-beta interaction, primary screen, biochemical, FRET, CFP-Ran, YFP-importin-beta, homogeneous; 1.1% of 300,000 active; Ran GTPase (GTP-bound) - importin-beta complex; inhibition, % (no concentration beside the values); AID 2216, 2009; cell-free CFP-Ran/YFP-importin-beta FRET ratio;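 active means more than half of the replicate wells show a fall in the fluorescence ratio signal beyond about 16%, limit read from the data, passing the limit was not always enough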
Runt-SMMHC FRET = inhibitors of RUNX1 Runt–CBFb-SMMHC binding, primary screen, biochemical, FRET, Cerulean-Runt, Venus-CBFb-SMMHC, uHTS; Cerulean-Runt/Venus-CBFb-SMMHC FRET ratio 530/480, 1 h; 0.74% of 220,000 active; inhibition, % at 20 µM;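 active means mean inhibition across duplicate retests at 20 µM reaching about 50%, limit read from the data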;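 further: inhibitors lower the FRET ratio by blocking Runt binding to CBFb-SMMHC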
p97 inhibitor = inhibitors of human p97 ATPase, primary screen, biochemical; recombinant p97 ATPase, Kinase-Glo ATP luminescence, 3 h; inhibition, % at 8 µM; 0.42% of 220,000 active; AID 1481, 2009; in the data active means inhibition above about 15%
TbHK1 inh = Trypanosoma brucei hexokinase 1 inhibitors, primary screen, biochemical, G6PDH-coupled NADH absorbance, MLSCN library. inhibition, % at 10 µM. recombinant TbHK1, G6PDH-coupled NADH A340. AID 1430, 2008. 0.11% of 220,000 active;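 active means inhibition of 50% or more in the single-dose primary screen; inactive means inhibition below 50%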
G6PDH ctr = Leuconostoc G6PDH inhibition, confirmation, counter-screen for TbHK1 inhibitor project, biochemical, DPI cherry-picked compounds, single concentration; inhibition, % at 10 µM; shares compounds with TbHK1 inh; 7% of 210 active; purified G6PDH, NADH absorbance, 1 h; AID 2516, 2010;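 active means at least 50% inhibition in the glucose-6-phosphate dehydrogenase coupled counterscreen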
TbHK1 confirm = TbHK1 inhibitor retest, confirmation, biochemical, DPI cherry-picked primary actives. shares compounds with TbHK1 inh. recombinant TbHK1, G6PDH-coupled NADH A340 absorbance. inhibition, % at 10 µM. 10% of 210 active. AID 2560, 2010;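 active means inhibition of at least 50% in both of the two screening runs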
Large screens that a line does not name were inactive (follow-up assays come after a bar, where shown). Sampled rows, rich in hits. Any-hit rate of the full collection: about 2.1%.

CSc1nc2cc(C)nn2c(-c2ccccc2)c1C#N	none
CCOC(=O)N1CCN(c2ccc(S(=O)(=O)N(Cc3ccccc3)Cc3ccccc3)cn2)CC1	TbHK1 inh 58 | G6PDH ctr inactive | TbHK1 confirm inactive
Cc1cccc(-n2nc3c(c2NC(=O)C(C)C)CSC3)c1	none (no result: Runt-CBFb FRET, Hck-Nef inh, Runt-SMMHC FRET, p97 inhibitor, TbHK1 inh)
CCOC(=O)N1CCN(C(=O)C2CCN(S(=O)(=O)N3CCCC3)CC2)CC1	TbHK1 inh 58 | G6PDH ctr inactive | TbHK1 confirm inactive
CC(C)CNC(=O)NC1C(NC(=O)NCC(C)C)N(C)C(=O)N1C (configuration not stated)	TbHK1 inh 56.7 | G6PDH ctr inactive | TbHK1 confirm inactive
O=C(/C=C/c1cc[n+](CC(=O)c2ccc3cccc4c3c2CC4)cc1)c1ccc2cccc3c2c1CC3	Hck-Nef inh 69, p97 inhibitor 46, TbHK1 inh 75 | G6PDH ctr 100 | TbHK1 confirm inactive
O=C(C1CCCCC1)N1CCc2ccccc21	none
Cc1ccccc1N=Cc1c(O)n(-c2nccs2)c(=O)c2ccccc12	RanGTP-Imp inh inconclusive
CCOc1ccc(CCNc2nc3ccccc3n3cnnc23)cc1OCC	none
CC(C)(C)c1ccc(SCCc2cccnc2)cc1	none
CCc1nc(N)c(C#N)c(-c2cccnc2)c1C	none (no result: RanGTP-Imp inh)
COC(=O)c1c(C)[nH]c(C(=O)CSc2ccc(Cl)cc2)c1C	TbHK1 inh 50 | G6PDH ctr inactive | TbHK1 confirm inactive
COC(=O)C1=C(NC(=O)c2ccc(Br)cc2)CCS1	none
CCN(CCCNC(=O)CC(C(=O)N1CCc2ccccc21)n1ccnc1)c1ccccc1 (configuration not stated)	TbHK1 inh 55.5 | G6PDH ctr inactive | TbHK1 confirm inactive
CC(=O)Nc1cc(C(=O)NCc2ccco2)ccc1Sc1ccc(Cl)cc1	none
CN(C)C(=O)CN1CCN(Cc2cn(C)nc2-c2ccc3c(c2)OCCO3)CC1	none
O=C(C1CCN(S(=O)(=O)c2cccc3nsnc23)CC1)N1CCc2ccccc2C1	TbHK1 inh 53.6 | G6PDH ctr inactive | TbHK1 confirm inactive
O=C(O)CCCCC1CCSS1 (configuration not stated)	Hck-Nef inh 101.2, TbHK1 inh 86.2 | G6PDH ctr inactive | TbHK1 confirm 96.0
CCCn1c(C(C)NC(=O)c2ccccc2)nc2ccccc21 (configuration not stated)	none
COc1ccc(C(=O)Nc2cc(C)nn2-c2ccc(F)cc2)cc1	none (no result: Runt-CBFb FRET, Hck-Nef inh, Runt-SMMHC FRET, p97 inhibitor, TbHK1 inh)
Cc1c(Cl)cccc1N1C(=O)C2ON(c3ccccc3)C(c3cccnc3)C2C1=O (configuration not stated)	TbHK1 inh 51 | G6PDH ctr inactive | TbHK1 confirm inactive
COC(=O)c1[nH]c(=O)c2ccccc2c1OCc1ccccc1	TbHK1 inh 54 | G6PDH ctr inactive | TbHK1 confirm inactive
Cc1ccccc1OCC(=O)N1N=C(c2cccnc2)CC1(O)C(F)(F)F (configuration not stated)	RanGTP-Imp inh inconclusive
